Measurements reported in ChEMBL document CHEMBL1777741, “Design of a potent, soluble glucokinase activator with increased pharmacokinetic half-life” (Bioorg Med Chem Lett, 2011).
≈ marks a conversion by molar mass, not a printed value.

Legend:
[1] = target: T1, Hexokinase-4 (Homo sapiens, UniProt P35557); experiment: Activation of His-tagged recombinant glucokinase expressed in Escherichia coli using [14C]-glucose substrate by […]
T1 sequence (P35557 whole entry): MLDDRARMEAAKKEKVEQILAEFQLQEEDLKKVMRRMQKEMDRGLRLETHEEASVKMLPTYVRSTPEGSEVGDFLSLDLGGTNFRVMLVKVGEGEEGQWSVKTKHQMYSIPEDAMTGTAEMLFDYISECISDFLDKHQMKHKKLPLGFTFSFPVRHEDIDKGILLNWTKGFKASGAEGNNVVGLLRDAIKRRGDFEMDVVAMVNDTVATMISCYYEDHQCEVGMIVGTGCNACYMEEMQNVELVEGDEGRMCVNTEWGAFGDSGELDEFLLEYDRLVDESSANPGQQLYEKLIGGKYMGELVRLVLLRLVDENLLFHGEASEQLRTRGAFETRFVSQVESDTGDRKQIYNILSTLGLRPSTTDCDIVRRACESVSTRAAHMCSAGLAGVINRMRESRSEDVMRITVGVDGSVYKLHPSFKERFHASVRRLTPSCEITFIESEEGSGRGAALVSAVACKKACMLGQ

[2] = in vivo; settings: CR-Han Wistar, rat, iv, 1 mg/kg
[3] = in vitro; settings: rat, plasma
[4] = Solubility of the compound; type: physicochemical
[5] = Percentage unbound in dog plasma; type: ADME, cell-free, Canis lupus familiaris
Method in brief: (§1)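 Unbound fraction in plasma was measured by equilibrium dialysis and reported as percentage free.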

[6] = Percentage unbound in human plasma; type: ADME, cell-free; method in brief: as §1
[7] = Half life in rat; type: ADME, organism-based; settings: in vivo
[8] = Bioavailability in rat; type: ADME, organism-based; settings: in vivo
[9] = Clearance in dog; type: ADME, organism-based, Canis lupus familiaris; settings: in vivo
[10] = Half life in dog; type: ADME, organism-based, Canis lupus familiaris; settings: in vivo
[11] = Bioavailability in dog; type: ADME, organism-based, Canis lupus familiaris; settings: in vivo
[12] = Intrinsic clearance in rat hepatocytes measured per 10^6 cells; type: ADME, cell-based, Liver, Hepatocyte
[13] = Intrinsic clearance in dog hepatocytes measured per 10^6 cells; type: ADME, cell-based, Canis lupus familiaris, Liver, Hepatocyte
[14] = Intrinsic clearance in human hepatocytes measured per 10^6 cells; type: ADME, cell-based, Liver, Hepatocyte

Row | EC50 [1] | clearance [2] | fraction unbound [3] | Compound | other results
1 | 40 nM | 1 mL/min/kg | 0.0025 | COC[C@H](C)Oc1cc(O[C@@H](C)Cc2ccc(F)cc2)cc(C(=O)Nc2ccc(C(=O)O)cn2)c1 | 
2 |  | 6.1 mL/min/kg | 0.0042 | COC[C@H](C)Oc1cc(O[C@@H](C)Cc2ccccc2OC)cc(C(=O)Nc2ccc(C(=O)O)cn2)c1 | 
3 |  | 1.1 mL/min/kg | 0.001 | COC[C@H](C)Oc1cc(O[C@@H](C)Cc2cc(F)cc(F)c2)cc(C(=O)Nc2ccc(C(=O)O)cn2)c1 | 
4 | 30 nM | 1.6 mL/min/kg | 0.0025 | COC[C@H](C)Oc1cc(O[C@@H](C)Cc2ccc(Cl)o2)cc(C(=O)Nc2ccc(C(=O)O)cn2)c1 | 
5 | > 10000 nM |  | 0.0042 | COCC(C)(C)Oc1cc(O[C@@H](C)Cc2ccccc2)cc(C(=O)Nc2ccc(C(=O)O)cn2)c1 | 
6 | > 10000 nM |  | 0.0109 | C[C@@H](Cc1ccccc1)Oc1cc(OC2CCOCC2)cc(C(=O)Nc2ccc(C(=O)O)cn2)c1 | 
7 | 70 nM | 2.9 mL/min/kg | 0.0033 | COC[C@H](C)Oc1cc(OC[C@H](C)c2ccccc2)cc(C(=O)Nc2ccc(C(=O)O)cn2)c1 | 
8 | 100 nM | 1.6 mL/min/kg | 0.001 | CC(C)Oc1cc(OC2Cc3ccccc3C2)cc(C(=O)Nc2ccc(C(=O)O)cn2)c1 | 
9 |  | 0.2 mL/min/kg | 0.0021 | CC(C)Oc1cc(Oc2ccccc2)cc(C(=O)Nc2ccc(C(=O)O)cn2)c1 | 
10 | 160 nM | 0.4 mL/min/kg | 0.0055 | COC[C@H](C)Oc1cc(Oc2ccccc2)cc(C(=O)Nc2ccc(C(=O)O)cn2)c1 | 
11 | 60 nM | 3.2 mL/min/kg | 0.0069 | COC[C@H](C)Oc1cc(Oc2ccc(OC)cc2)cc(C(=O)Nc2ccc(C(=O)O)cn2)c1 | 
12 | 110 nM | 0.8 mL/min/kg | 0.0016 | COC[C@H](C)Oc1cc(Oc2cccc(Cl)c2)cc(C(=O)Nc2ccc(C(=O)O)cn2)c1 | 
13 |  | 0.9 mL/min/kg | 0.0012 | COC[C@H](C)Oc1cc(Oc2ccc(Cl)cc2)cc(C(=O)Nc2ccc(C(=O)O)cn2)c1 | 
14 | 180 nM | 0.2 mL/min/kg | 0.0021 | COC[C@H](C)Oc1cc(Oc2cccc(F)c2)cc(C(=O)Nc2ccc(C(=O)O)cn2)c1 | 
15 | 400 nM |  | 0.0122 | COC[C@H](C)Oc1cc(Oc2cccc(N(C)C)c2)cc(C(=O)Nc2ccc(C(=O)O)cn2)c1 | 
16 | 60 nM | 8.2 mL/min/kg | 0.0738 | COC[C@H](C)Oc1cc(Oc2ccc(S(C)(=O)=O)cc2)cc(C(=O)Nc2ccc(C(=O)O)cn2)c1 | 
17 | 90 nM | 0.1 mL/min/kg | 0.0023 | COC[C@H](C)Oc1cc(Oc2cc(F)cc(F)c2)cc(C(=O)Nc2ccc(C(=O)O)cn2)c1 | solubility [4]: 841 µM (≈ 386 µg/mL); fraction unbound [5]: 0.0159; fraction unbound [6]: 0.0055; half-life [7]: 15.8 h; bioavailability [8]: 97%; clearance [9]: 5.2 mL/min/kg; half-life [10]: 4.9 h; bioavailability [11]: > 100%; hepatocyte CLint [12]: < 1 µL/min/1e6 cells; hepatocyte CLint [13]: < 1 µL/min/1e6 cells; hepatocyte CLint [14]: < 1 µL/min/1e6 cells
18 |  | 1.9 mL/min/kg | 0.004 | COC[C@H](C)Oc1cc(O[C@@H](C)Cc2ccccc2)cc(C(=O)Nc2ccc(C(=O)O)cn2)c1 | fraction unbound [5]: 0.0146; fraction unbound [6]: 0.0044; half-life [7]: 4.5 h; half-life [10]: 1.4 h; hepatocyte CLint [12]: < 1 µL/min/1e6 cells; hepatocyte CLint [13]: < 1 µL/min/1e6 cells; hepatocyte CLint [14]: < 1 µL/min/1e6 cells
19 |  | 3.3 mL/min/kg | 0.0023 | CC(C)Oc1cc(O[C@@H](C)Cc2ccccc2)cc(C(=O)Nc2ccc(C(=O)O)cn2)c1 | 
20 | 150 nM | 0.6 mL/min/kg | 0.0035 | CC(C)Oc1cc(O[C@@H](C)c2ccccc2)cc(C(=O)Nc2ccc(C(=O)O)cn2)c1 | 
